From ChEMBL document CHEMBL4699426, “A practical synthesis of amino limonin/deoxylimonin derivatives as effective mitigators against inflammation and nociception” (2020)

Assays:
Type in all cases: functional
[1] = test system: Mus musculus; experiment: Analgesic activity in mouse model of acetic-acid-induced writhing assessed as inhibition of writhing numbers at 200 mg/kg, po pretreated with compound followed by acetic acid challenge and measured after 30 mins relative to control; conditions: 0.5 h
In short: (§1)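 Acetic acid writhing in mice. Oral dosing (70 mg/kg test compounds or limonin; 200 mg/kg aspirin); vehicle controls got 0.5% CMC-Na. 30 min later 0.6% acetic acid, 10 ml/kg i.p. Each animal held in its own box and observed for 15 min; writhing and stretching counted; result as percent change from vehicle writhing controls.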

[2] = test system: Mus musculus; experiment: Analgesic activity in mouse model of acetic-acid-induced writhing assessed as inhibition of writhing numbers at 70 mg/kg, po pretreated with compound followed by acetic acid challenge and measured after 30 mins relative to control; conditions: 0.5 h; in short: as §1
[3] = test system: Mus musculus; experiment: Antiinflammatory activity in mouse model of xylene-induced ear swelling assessed as inhibition of swelling by measuring weight of the ear at 100 mg/kg, ig pretreated for 90 mins followed by xylene challenge and measured after 30 mins relative to control; conditions: po, 2 h, time 120 min
In short: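 Xylene ear swelling in mice. Test compounds 100 mg/kg i.g., naproxen 150 mg/kg i.g., all suspended in 0.5% CMC-Na; vehicle group got CMC-Na alone. 90 min after dosing, 25 ul xylene applied to both surfaces of right ear; left ear unstimulated. Killed 30 min later; 8 mm punches from both ears weighed; swelling taken against left ear weight.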

[4] = test system: Mus musculus; experiment: Antiinflammatory activity in ICR mouse model of carrageenan-induced paw edema assessed as paw edema inhibition rate at 50 mg/kg, po pretreated with compound followed by carrageenan challenge and measured after 1 hr post-treatment by dial thickness gage
In short: (§2)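 ICR male mice, 8 per group, randomized, acclimated at least one week, 12 h light/dark, 22 ± 1 °C. Dosed intragastrically at 25, 50 or 100 mg/kg; indomethacin 22 mg/kg i.g. as reference; olive oil as vehicle. 30 min later, 1% fresh carrageenan in saline injected subplantar into right hind paw. Paw thickness read by dial gauge before injection and at 1, 2, 3 and 4 h; percent increase over pre-injection value.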

[5] = test system: Mus musculus; experiment: Antiinflammatory activity in ICR mouse model of carrageenan-induced paw edema assessed as paw edema inhibition rate at 50 mg/kg, po pretreated with compound followed by carrageenan challenge and measured after 2 hrs post-treatment by dial thickness gage; in short: as §2
[6] = test system: Mus musculus; experiment: Antiinflammatory activity in ICR mouse model of carrageenan-induced paw edema assessed as paw edema inhibition rate at 50 mg/kg, po pretreated with compound followed by carrageenan challenge and measured after 3 hrs post-treatment by dial thickness gage; in short: as §2
[7] = test system: Mus musculus; experiment: Antiinflammatory activity in ICR mouse model of carrageenan-induced paw edema assessed as paw edema inhibition rate at 22 mg/kg, po pretreated with compound followed by carrageenan challenge and measured after 3 hrs post-treatment by dial thickness gage; in short: as §2
[8] = test system: Mus musculus; experiment: Antiinflammatory activity in ICR mouse model of carrageenan-induced paw edema assessed as paw edema inhibition rate at 22 mg/kg, po pretreated with compound followed by carrageenan challenge and measured after 2 hrs post-treatment by dial thickness gage; in short: as §2
[9] = test system: Mus musculus; experiment: Antiinflammatory activity in ICR mouse model of carrageenan-induced paw edema assessed as paw edema inhibition rate at 22 mg/kg, po pretreated with compound followed by carrageenan challenge and measured after 4 hrs post-treatment by dial thickness gage; in short: as §2
[10] = test system: Mus musculus; experiment: Antiinflammatory activity in ICR mouse model of carrageenan-induced paw edema assessed as paw edema inhibition rate at 22 mg/kg, po pretreated with compound followed by carrageenan challenge and measured after 1 hr post-treatment by dial thickness gage; in short: as §2

CC(=O)Oc1ccccc1C(=O)O [ASPIRIN]
inhibition in vivo at 200 mg/kg [1]: 51.5%

COc1ccc(CCNCCC2OC(C)(C)[C@@H]3CC(=O)[C@]4(C)[C@H](CC[C@@]5(C)[C@H](c6ccoc6)OC(=O)[C@H]6O[C@]654)C23CO)cc1OC (stereo not given in full)
inhibition in vivo at 70 mg/kg [2]: 11.2% | inhibition in vivo at 100 mg/kg [3]: 26.7%

CC1(C)O[C@H]2CC(=O)OC[C@]23[C@H]2CC[C@@]4(C)[C@H](c5ccoc5)OC(=O)[C@H]5O[C@]54[C@]2(C)C(=O)C[C@@H]13 [LIMONIN]
inhibition in vivo at 70 mg/kg [2]: 44.2% | inhibition in vivo at 50 mg/kg [4]: 57.3% | inhibition in vivo at 100 mg/kg [3]: 14.4% | inhibition in vivo at 50 mg/kg [5]: 22% | inhibition in vivo at 50 mg/kg [6]: 26.3%

CC1(C)O[C@H]2CC(=O)OC[C@@]23[C@H]1CC(=O)[C@@]1(C)C2=CC(=O)O[C@@H](c4ccoc4)[C@]2(C)CC[C@@H]13
inhibition in vivo at 70 mg/kg [2]: 22.6% | inhibition in vivo at 100 mg/kg [3]: 11.2%

CC1(C)OC(CCNCc2ccc(F)cc2)C2(CO)[C@H]3CC[C@@]4(C)[C@H](c5ccoc5)OC(=O)[C@H]5O[C@]54[C@]3(C)C(=O)C[C@@H]12 (stereo not given in full)
inhibition in vivo at 70 mg/kg [2]: 63.8% | inhibition in vivo at 100 mg/kg [3]: 27.4%

CC1(C)OC(CCNCCc2ccc(F)cc2)C2(CO)[C@H]3CC[C@@]4(C)[C@H](c5ccoc5)OC(=O)[C@H]5O[C@]54[C@]3(C)C(=O)C[C@@H]12 (stereo not given in full)
inhibition in vivo at 70 mg/kg [2]: 55.8% | inhibition in vivo at 100 mg/kg [3]: 16.1%

COc1cccc(CCNCCC2OC(C)(C)[C@@H]3CC(=O)[C@]4(C)[C@H](CC[C@@]5(C)[C@H](c6ccoc6)OC(=O)[C@H]6O[C@]654)C23CO)c1 (stereo not given in full)
inhibition in vivo at 70 mg/kg [2]: 58.7% | inhibition in vivo at 100 mg/kg [3]: 17%

COc1ccc2c(c1)c(CC(=O)O)c(C)n2C(=O)c1ccc(Cl)cc1 [INDOMETHACIN]
inhibition in vivo at 22 mg/kg [7]: 64.9% | inhibition in vivo at 22 mg/kg [8]: 60% | inhibition in vivo at 22 mg/kg [9]: 64.8% | inhibition in vivo at 22 mg/kg [10]: 47.5%
